Assay results as given in ChEMBL document CHEMBL4393719, “Tetrahydro-3-benzazepines with fluorinated side chains as NMDA and σ1 receptor antagonists: Synthesis, receptor affinity, selectivity and antiallodynic activity” (Eur J Med Chem, 2019).
pEC50, pKi: −log10 of the molar value.

What was measured:
HepG2 [1] = assay: Cytotoxicity against human HepG2 assessed as reduction in cell viability at 1 to 100 uM after 20 hrs by MTT assay; assay type: cell-based; details: hepg2, 20 h
Summary of the method: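 HepG2 cells, 3 x 10^4/well, grown 24 h in MEM/10% FBS, then exposed 20 h in serum-free medium to compound at 1, 10, 100 µM (from DMSO solutions). MTT 0.5 mg/mL for 4 h, formazan dissolved in DMSO, OD 550 nm. IC50 taken as lowest concentration giving ≥50% cytotoxicity versus untreated cells; duplicates in two assays (n = 4).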

Sus scrofa = species: Sus scrofa; details: at 1 µM
[2] = target: T1, Sigma intracellular receptor 2 (Rattus norvegicus, UniProt Q5U3Y7); assay: Displacement of [3H]-di-o-tolylguanidine from sigma2 receptor in rat liver membranes incubated for 120 mins by scintillation counting method; assay type: cell membranes
T1 sequence (Q5U3Y7 whole entry): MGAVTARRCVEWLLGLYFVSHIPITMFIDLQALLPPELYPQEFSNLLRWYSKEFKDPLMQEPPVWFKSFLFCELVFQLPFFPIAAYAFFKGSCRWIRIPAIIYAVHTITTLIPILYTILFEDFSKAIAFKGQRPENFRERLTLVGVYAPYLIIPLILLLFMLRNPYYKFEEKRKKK

[3] = Stability of compound in aqueous HCl solution at pH 2 after 24 hrs by HPLC analysis; assay type: physicochemical; details: buffer, pH 2, 24 h
Summary of the method: (§1)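 Compound (25 μL of 10 mM DMSO stock) added to 1 mL aqueous buffered solution, pH 2 or pH 7.4, stirred 24 h at room temperature, analyzed by HPLC-MS; deemed stable if peak area remained 95–105%.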

Mu-type opioid receptor [4] = target: T2, Mu-type opioid receptor (Homo sapiens, UniProt P35372); assay: Displacement of [3H]DAMGO from human MOR expressed in CHO-K1 cells membranes after 60 mins by micro beta scintillation counting method; assay type: cell membranes
T2 sequence (P35372 whole entry): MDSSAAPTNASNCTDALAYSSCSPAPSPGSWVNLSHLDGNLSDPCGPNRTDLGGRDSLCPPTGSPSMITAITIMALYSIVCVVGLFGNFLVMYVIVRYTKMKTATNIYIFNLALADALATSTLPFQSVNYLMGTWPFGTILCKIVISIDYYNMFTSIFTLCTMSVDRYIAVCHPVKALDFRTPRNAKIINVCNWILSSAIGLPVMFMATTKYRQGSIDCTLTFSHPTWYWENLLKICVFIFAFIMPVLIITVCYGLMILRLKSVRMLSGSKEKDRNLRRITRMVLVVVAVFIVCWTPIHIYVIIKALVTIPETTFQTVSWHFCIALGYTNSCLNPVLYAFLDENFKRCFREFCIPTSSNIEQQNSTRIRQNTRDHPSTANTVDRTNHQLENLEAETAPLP
Summary of the method: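 Human MOR in CHO-K1 membranes (20 µg) with 1 nM [3H]DAMGO in 50 mM Tris-HCl, 5 mM MgCl2, pH 7.4, 27 °C for 60 min. Test compound at five concentrations; 10 µM naloxone defines nonspecific binding. Filtered, washed thrice with ice-cold 10 mM Tris-HCl, counted by liquid scintillation.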

HepG2 [5] = assay: Cytotoxicity against human HepG2 assessed as reduction in cell viability at 1 to 100 uM after 20 hrs by neutral red uptake assay; assay type: cell-based; details: hepg2, 20 h
Summary of the method: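 HepG2 seeded 3 x 10^4/well, 24 h, then 20 h serum-free exposure at 1, 10 or 100 µM. Neutral red 50 µg/mL for 3 h, washed, dye extracted with 50% ethanol/1% acetic acid, OD 550 nm. IC50 assigned as lowest concentration reaching ≥50% cytotoxicity against untreated cells; n = 4 (duplicate, two assays).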

CYP2D6 = CYP2D6 (Homo sapiens, UniProt P10635); assay: Inhibition of recombinant human CYP2D6 at 1 uM by fluorescence probe substrate-based flurometric analysis; assay type: ADME
Sequence of CYP2D6 (P10635 whole entry): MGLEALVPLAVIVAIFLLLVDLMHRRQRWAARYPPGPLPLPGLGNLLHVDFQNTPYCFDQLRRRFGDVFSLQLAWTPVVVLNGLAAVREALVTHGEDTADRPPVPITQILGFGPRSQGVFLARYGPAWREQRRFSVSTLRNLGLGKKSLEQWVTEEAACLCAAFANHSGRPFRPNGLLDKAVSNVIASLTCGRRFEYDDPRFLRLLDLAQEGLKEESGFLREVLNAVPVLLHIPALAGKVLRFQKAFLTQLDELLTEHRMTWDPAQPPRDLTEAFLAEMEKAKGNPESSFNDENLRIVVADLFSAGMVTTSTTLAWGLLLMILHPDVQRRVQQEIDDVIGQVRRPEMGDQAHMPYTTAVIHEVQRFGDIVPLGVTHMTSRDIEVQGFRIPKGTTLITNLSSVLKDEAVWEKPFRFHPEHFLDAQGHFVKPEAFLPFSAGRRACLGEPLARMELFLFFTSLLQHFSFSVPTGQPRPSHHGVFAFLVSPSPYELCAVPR

[6] = target: Alpha-1A adrenergic receptor (Homo sapiens) (UniProt P35348); assay: Displacement of [3H]prazosin from human adrenergic alpha1A receptor at 1 uM after 90 mins by scintillation counting method relative to control
Sequence of Alpha-1A adrenergic receptor (Homo sapiens) (P35348 whole entry): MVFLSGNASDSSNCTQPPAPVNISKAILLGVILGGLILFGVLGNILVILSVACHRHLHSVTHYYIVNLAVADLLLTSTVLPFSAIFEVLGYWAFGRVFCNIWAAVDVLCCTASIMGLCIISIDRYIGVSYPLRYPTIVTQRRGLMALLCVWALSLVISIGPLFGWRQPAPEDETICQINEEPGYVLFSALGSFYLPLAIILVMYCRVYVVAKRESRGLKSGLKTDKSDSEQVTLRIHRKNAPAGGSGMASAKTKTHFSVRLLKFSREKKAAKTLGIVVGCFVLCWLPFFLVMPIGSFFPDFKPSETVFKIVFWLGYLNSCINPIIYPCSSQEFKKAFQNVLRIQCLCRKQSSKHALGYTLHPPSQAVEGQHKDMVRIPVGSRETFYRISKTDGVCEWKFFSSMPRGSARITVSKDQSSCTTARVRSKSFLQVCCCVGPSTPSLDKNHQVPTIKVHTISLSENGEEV
Summary of the method: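 α1A adrenoceptor-enriched human membranes (10 µg), 0.2 nM [3H]prazosin in 50 mM HEPES, 5 mM MgCl2, 1 mM CaCl2, 0.2% BSA, pH 7.4; 90 min at 25 °C; 1 µM prazosin for nonspecific binding. Compound tested at 1 µM; bound ligand collected by filtration.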

[7] = target: Delta-type opioid receptor (Homo sapiens, UniProt P41143); assay: Inhibition of DOR (unknown origin)
Sequence of Delta-type opioid receptor (P41143 whole entry): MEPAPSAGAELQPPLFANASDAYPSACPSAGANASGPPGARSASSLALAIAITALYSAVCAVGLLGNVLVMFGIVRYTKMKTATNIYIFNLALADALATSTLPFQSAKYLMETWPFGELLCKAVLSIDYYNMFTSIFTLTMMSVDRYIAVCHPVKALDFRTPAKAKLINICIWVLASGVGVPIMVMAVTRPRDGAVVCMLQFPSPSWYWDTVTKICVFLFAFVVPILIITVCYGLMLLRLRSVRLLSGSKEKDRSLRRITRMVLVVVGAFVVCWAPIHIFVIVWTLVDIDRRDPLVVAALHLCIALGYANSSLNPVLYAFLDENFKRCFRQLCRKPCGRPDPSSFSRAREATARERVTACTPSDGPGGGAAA

[8] = Displacement of [3H] ifenprodil from GluN2B/GluN1a (unknown origin) expressed in mouse L(tk-) cell membranes incubated for 120 mins by scintillation counting method; design: species or system Homo sapiens
Summary of the method: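 Membranes from mouse L(tk-) cells co-transfected with dexamethasone-inducible GluN1a/GluN2B (1:5), induced 24 h with 4 μM dexamethasone plus 4 μM ketamine.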

[9] = Drug metabolism in rat liver microsomes at 1 uM incubated for 1 hr in presence of NADPH by UPLC-MS analysis; assay type: ADME, Microsome; details: read-out: Drug metabolism
Summary of the method: (§2)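 Liver microsomes, compound 1 µM, 37 °C for 1 h in 50 mM Na/K phosphate pH 7.4, 3 mM MgCl2, NADPH-regenerating system, CYP 0.3 nmol/mL. Aliquots at 0, 10, 20, 40, 60 min quenched with cold acetonitrile, supernatants by UPLC-MS/MS; % parent remaining at end reported. Terfenadine as positive control.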

[10] = target: 5-hydroxytryptamine receptor 1A (Homo sapiens) (UniProt P08908); assay: Displacement of [3H]8-OH-DPAT from human 5HT1A receptor at 1 uM incubated for 2 hrs scintillation counting method relative to control
Sequence of 5-hydroxytryptamine receptor 1A (Homo sapiens) (P08908 whole entry): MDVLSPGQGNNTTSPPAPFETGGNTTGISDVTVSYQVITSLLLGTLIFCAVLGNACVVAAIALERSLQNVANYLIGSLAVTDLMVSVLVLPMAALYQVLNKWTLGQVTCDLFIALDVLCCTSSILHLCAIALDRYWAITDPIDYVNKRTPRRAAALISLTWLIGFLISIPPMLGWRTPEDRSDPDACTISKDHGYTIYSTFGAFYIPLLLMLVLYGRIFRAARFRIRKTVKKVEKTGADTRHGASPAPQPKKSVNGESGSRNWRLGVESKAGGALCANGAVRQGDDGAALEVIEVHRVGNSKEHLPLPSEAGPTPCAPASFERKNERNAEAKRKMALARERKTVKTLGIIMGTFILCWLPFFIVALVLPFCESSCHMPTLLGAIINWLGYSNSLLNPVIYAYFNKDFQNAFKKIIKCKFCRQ
Summary of the method: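 Human 5-HT1A-enriched membranes (10 μg), 2 nM [3H]-8-OH-DPAT, 50 mM Tris-HCl/5 mM MgCl2 pH 7.4, 0.1% DMSO final, 2 h at 37 °C; 10 μM 5-HT for nonspecific binding. Compound at 1 μM; radioligand displacement read after GF/C filtration.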

[11] = Drug metabolism in human liver microsomes at 1 uM incubated for 1 hr in presence of NADPH by UPLC-MS analysis; assay type: ADME, Microsome; details: read-out: Drug metabolism; summary of the method: as §2
[12] = target: Sigma non-opioid intracellular receptor 1 (Cavia porcellus, UniProt Q60492); assay type: cell membranes;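 note: radioligand displacement of [3H]-(+)-pentazocine from guinea pig brain cortex membranes, 120 min incubation, bound radioactivity read by scintillation counting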
Sequence of Sigma non-opioid intracellular receptor 1 (Q60492 whole entry): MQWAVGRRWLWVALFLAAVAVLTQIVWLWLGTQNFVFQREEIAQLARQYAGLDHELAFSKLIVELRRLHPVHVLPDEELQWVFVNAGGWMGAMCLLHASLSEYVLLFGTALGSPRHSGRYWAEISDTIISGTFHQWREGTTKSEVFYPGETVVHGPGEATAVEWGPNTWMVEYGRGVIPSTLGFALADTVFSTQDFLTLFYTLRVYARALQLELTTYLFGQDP

[13] = Drug metabolism in mouse liver microsomes at 1 uM incubated for 1 hr in presence of NADPH by UPLC-MS analysis; assay type: ADME, Microsome; details: read-out: Drug metabolism; summary of the method: as §2
[14] = Stability of compound in phosphate buffer at pH 7.4 after 24 hrs by HPLC analysis; assay type: physicochemical; details: pH 7.4, 24 h; summary of the method: as §1
[15] = target: Sodium-dependent dopamine transporter (Homo sapiens) (UniProt Q01959); assay: Displacement of [3H]GBR12935 from human DAT at 1 uM after 120 mins by scintillation counting method relative to control
Sequence of Sodium-dependent dopamine transporter (Homo sapiens) (Q01959 whole entry): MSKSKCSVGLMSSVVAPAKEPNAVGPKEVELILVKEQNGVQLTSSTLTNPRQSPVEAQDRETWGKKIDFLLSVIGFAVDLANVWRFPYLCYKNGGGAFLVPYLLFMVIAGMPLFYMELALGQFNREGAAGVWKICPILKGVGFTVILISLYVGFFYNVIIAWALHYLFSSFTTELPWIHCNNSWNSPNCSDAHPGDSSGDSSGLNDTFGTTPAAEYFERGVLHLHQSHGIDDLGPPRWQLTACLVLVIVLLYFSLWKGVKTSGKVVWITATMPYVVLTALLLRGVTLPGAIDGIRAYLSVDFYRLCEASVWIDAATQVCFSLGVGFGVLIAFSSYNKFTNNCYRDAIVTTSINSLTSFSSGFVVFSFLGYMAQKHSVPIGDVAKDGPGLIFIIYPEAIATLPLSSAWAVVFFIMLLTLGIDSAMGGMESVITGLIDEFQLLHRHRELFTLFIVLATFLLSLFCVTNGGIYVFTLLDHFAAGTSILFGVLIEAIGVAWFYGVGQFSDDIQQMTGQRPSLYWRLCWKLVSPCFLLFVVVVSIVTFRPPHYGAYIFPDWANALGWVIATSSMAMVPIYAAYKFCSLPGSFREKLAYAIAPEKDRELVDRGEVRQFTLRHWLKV
Summary of the method: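 DAT-enriched human membranes (5 µg), 2 nM [3H]GBR12935 in 50 mM Tris-HCl/100 mM NaCl pH 7.4, 0.1% DMSO, 120 min at 4 °C; 10 µM GBR12909 for nonspecific binding. Compound at 1 µM; displacement measured after filtration.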

[16] = target: Sodium-dependent serotonin transporter (Homo sapiens) (UniProt P31645); assay: Displacement of [3H]imipramine from human serotonin transporter at 1 uM after 30 mins by scintillation counting method relative to control
Sequence of Sodium-dependent serotonin transporter (Homo sapiens) (P31645 whole entry, looked up): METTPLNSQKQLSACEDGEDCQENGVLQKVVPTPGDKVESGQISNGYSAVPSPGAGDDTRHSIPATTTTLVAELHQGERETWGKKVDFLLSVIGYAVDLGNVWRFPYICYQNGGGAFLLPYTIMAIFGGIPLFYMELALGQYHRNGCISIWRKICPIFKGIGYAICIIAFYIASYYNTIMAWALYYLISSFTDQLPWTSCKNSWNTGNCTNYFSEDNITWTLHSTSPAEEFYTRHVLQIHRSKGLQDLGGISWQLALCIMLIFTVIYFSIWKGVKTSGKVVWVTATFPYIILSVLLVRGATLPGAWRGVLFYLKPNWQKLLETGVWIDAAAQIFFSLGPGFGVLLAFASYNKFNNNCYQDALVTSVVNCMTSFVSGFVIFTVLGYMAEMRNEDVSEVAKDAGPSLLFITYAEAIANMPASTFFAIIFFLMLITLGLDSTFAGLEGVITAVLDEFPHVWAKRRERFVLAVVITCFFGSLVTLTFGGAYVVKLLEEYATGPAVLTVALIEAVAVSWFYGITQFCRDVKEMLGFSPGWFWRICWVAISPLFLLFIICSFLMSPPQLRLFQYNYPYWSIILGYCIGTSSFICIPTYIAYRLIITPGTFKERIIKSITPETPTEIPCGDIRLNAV
Summary of the method: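 Human SERT-enriched membranes (3.5 μg) incubated 30 min at 27 °C with 3 nM [3H]imipramine in Tris-HCl/120 mM NaCl/5 mM KCl pH 7.4, 0.1% DMSO; 200 μM imipramine for nonspecific binding. Compound at 1 μM; displacement after filtration.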

[17] = target: Kappa-type opioid receptor (Homo sapiens, UniProt P41145); assay: Inhibition of KOR (unknown origin)
Sequence of Kappa-type opioid receptor (P41145 whole entry): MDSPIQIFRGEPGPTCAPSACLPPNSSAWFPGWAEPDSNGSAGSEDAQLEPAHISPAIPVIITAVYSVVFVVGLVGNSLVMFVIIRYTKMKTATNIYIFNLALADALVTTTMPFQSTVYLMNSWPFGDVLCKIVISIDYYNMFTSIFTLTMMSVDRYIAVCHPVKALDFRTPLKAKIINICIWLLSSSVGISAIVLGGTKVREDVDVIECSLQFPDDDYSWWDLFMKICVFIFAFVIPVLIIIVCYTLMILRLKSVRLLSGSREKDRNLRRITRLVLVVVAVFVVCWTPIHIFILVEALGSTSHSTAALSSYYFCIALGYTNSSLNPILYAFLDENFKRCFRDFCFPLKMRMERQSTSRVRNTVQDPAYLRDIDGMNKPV

Mu-type opioid receptor [18] = target: T2, Mu-type opioid receptor; assay: Agonist activity at MOR (unknown origin) by cAMP assay; assay type: functional

**Q.** What does the source list for `COc1ccc2c(c1)CCN(CCC(F)Cc1ccccc1)CC2` (stereo not given)?
**A.** Activity (HepG2 [1]): Toxic; inhibition (Sus scrofa): 21%; pKi [2]: 6.94; Stability [3]: Stable; pKi (Mu-type opioid receptor [4]): < 6.00; Activity (HepG2 [5]): Toxic; inhibition at 1 µM (CYP2D6): 55%; inhibition [6]: < 50%; pKi [7]: < 6.00; pKi [8]: 6.92; metabolised at 1 h, 1 µM [9]: 100%; inhibition [10]: 70%; metabolised at 1 h, 1 µM [11]: 100%; pKi [12]: 8.18; metabolised at 1 h, 1 µM [13]: 100%; Stability [14]: Stable; inhibition [15]: < 50%; inhibition [16]: < 50%; pKi [17]: < 6.00; pEC50 (Mu-type opioid receptor [18]): < 5.00
